≈ marks a conversion by molar mass, not a printed value.
Each compound was assayed on Mycobacterium tuberculosis (assay: Antimycobacterial activity against Mycobacterium tuberculosis H37Rv ATCC 27294 after 7 days by REMA assay). Conditions: H37Rv ATCC 27294, 168 h.
Assay type: functional
How it was run: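 MIC by resazurin microtiter assay. Bacteria suspended in sterile water with glass beads, vortexed, turbidity set to McFarland tube 1 (3.2 × 10^6 CFU/mL), then diluted 1:20 in Middlebrook 7H9. Compounds in DMSO, two-fold serial dilutions (100.0-3.2 µg/mL) in 7H9 with 10% OADC. Incubated 37 °C for 7 days, resazurin added, further 2 days at 37 °C. MIC read from colour change.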

Q: For `CO[C@H]1/C=C/O[C@@]2(C)Oc3c(C)c(O)c4c(O)c(c(/C=N/N5CCN(C)CC5)c(O)c4c3C2=O)NC(=O)/C(C)=C\C=C\[C@H](C)[C@H](O)[C@@H](C)[C@@H](O)[C@@H](C)[C@H](OC(C)=O)[C@@H]1C` [RIFAMPIN], which MIC is on record?
A: 0.03 mg/L (≈ 0.0365 µM)

Q: How did the MIC turn out when `CCCCCCCC/C=C\CCCCCCCC(=O)NN` [OLEOHYDRAZIDE] was run?
A: 50 mg/L (≈ 169 µM)

Q: Which MIC does the source give for `CCCCCCCC/C=C/CCCCCCCC(=O)NNC(=O)c1ccncc1` here?
A: 0.03 mg/L (≈ 0.0747 µM)

Q: With `NNC(=O)c1ccncc1` [ISONIAZID] as the compound, how does the MIC read?
A: 0.06 mg/L (≈ 0.438 µM)

Q: With `CCCCCCCCCCCCCCCCCC(=O)NNC(=O)c1ccncc1` as the compound, how does the MIC read?
A: 0.03 mg/L (≈ 0.0743 µM)

Q: How did the MIC turn out when `CCCCCC[C@@H](O)C/C=C\CCCCCCCC(=O)NNC(=O)c1ccncc1` was run?
A: 0.03 mg/L (≈ 0.0718 µM)

Q: For `CCCCCCCCCCCCCCCC(=O)NNC(=O)c1ccncc1`, which MIC is on record?
A: 0.015 mg/L (≈ 0.0399 µM)

Q: Which MIC does the source give for `CCCCC/C=C\C/C=C\CCCCCCCC(=O)NNC(=O)c1ccncc1` here?
A: 0.125 mg/L (≈ 0.313 µM)

Q: For `CCCCCCCC/C=C\CCCCCCCC(=O)NNC(=O)c1ccncc1`, which MIC is on record?
A: 0.015 mg/L (≈ 0.0374 µM)

Q: With `CC/C=C\C/C=C\C/C=C\CCCCCCCC(=O)NNC(=O)c1ccncc1` as the compound, how does the MIC read?
A: 0.06 mg/L (≈ 0.151 µM)

Q: `CCCCCCCC/C=C\CCCCCCCC(=O)O` [OLEIC ACID] was tested. Which MIC did it give?
A: 100 mg/L (≈ 354 µM)
